Measurements reported in article PMC3042207 (British Journal of Pharmacology, 2011).
Values joined by “and” are separate entries in the source; they are usually repeats but may differ in a detail not shown here. Equal values may be shown once.

Legend:
[1] = mouse model; ref Maurer et al., 2007; cited from earlier work
[2] = target: T1, UGT 1A3 (Homo sapiens, UniProt P35503); experiment: Glucuronidation of 4-HPR by UGT 1A3 supersomes; type: in vitro ADME; details: UGT 1A3, 1 mg·mL^−1; 4-HPR 0-2000 µM, 3 h
T1 sequence (P35503 29-534): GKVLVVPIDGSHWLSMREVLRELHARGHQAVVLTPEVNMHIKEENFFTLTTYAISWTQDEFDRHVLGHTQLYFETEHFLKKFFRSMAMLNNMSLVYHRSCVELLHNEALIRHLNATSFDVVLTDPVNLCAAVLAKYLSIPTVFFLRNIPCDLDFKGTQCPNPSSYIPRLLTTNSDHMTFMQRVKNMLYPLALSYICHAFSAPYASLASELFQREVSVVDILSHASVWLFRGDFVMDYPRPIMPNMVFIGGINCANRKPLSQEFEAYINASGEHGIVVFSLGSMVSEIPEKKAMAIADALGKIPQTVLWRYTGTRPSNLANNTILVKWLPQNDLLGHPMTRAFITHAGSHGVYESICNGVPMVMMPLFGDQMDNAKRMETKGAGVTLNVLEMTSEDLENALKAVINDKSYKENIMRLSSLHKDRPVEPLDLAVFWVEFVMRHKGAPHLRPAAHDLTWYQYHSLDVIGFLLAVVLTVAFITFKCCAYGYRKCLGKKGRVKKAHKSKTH

[3] = test system: human liver microsomes (HLM); experiment: Oxidative metabolism of 4-HPR by human liver microsomes; type: in vitro ADME; details: 4-HPR 0-20 µM, 3 h, HPLC, mean ± SD, n≥3
How it was run: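 Termination is with ice-cold acetonitrile, then centrifugation at 10 000× g. The 4′-hydroxy and 4′-oxo metabolites are resolved by reversed-phase HPLC with photodiode-array detection. Vmax is derived from formation rates; mean ± SD, n ≥ 3.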

[4] = test system: human intestinal microsomes (HIM); experiment: Glucuronidation of 4-HPR by human intestinal microsomes; type: in vitro ADME; details: HIM, 1 mg·mL^−1; 4-HPR 0-2000 µM, 3 h
How it was run: (§1)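 Intestinal or liver microsomes at 1 mg·mL−1 are incubated with 0–2000 µM substrate (13 levels) for 3 h at 37°C. The buffer is 50 mM Tris-HCl, pH 7.5, with alamethicin 25 µg·mL−1, 8 mM MgCl2, 2 mM UDP-glucuronic acid and 0.25% methanol. Reactions are started with enzyme and stopped with ice-cold acetonitrile. The glucuronide is quantified by C18 HPLC, with identity confirmed by β-glucuronidase. Vmax is in peak area units·min−1; mean ± SD of three independent experiments.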

[5] = as above; type: in vitro ADME; details: human, human intestinal microsomes, pH 7.5
How it was run: as §1

[6] = test system: individual human CYPs; type: in vitro ADME; details: CYPs 3A4, 3A5 and 2C8 supersomes
How it was run: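 Reactions are stopped with acetonitrile and the 4′-hydroxy metabolite is measured by HPLC. With no authentic standard, Vmax is given in peak area units·min−1. Values are mean ± SD of at least three experiments.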

[7] = target: T2, UGT 1A1 (Homo sapiens, UniProt P22309); experiment: Glucuronidation of 4-HPR by UGT 1A1 supersomes; type: in vitro ADME; details: UGT 1A1, 1 mg·mL^−1; 4-HPR 0-2000 µM, 3 h
T2 sequence (P22309 26-533): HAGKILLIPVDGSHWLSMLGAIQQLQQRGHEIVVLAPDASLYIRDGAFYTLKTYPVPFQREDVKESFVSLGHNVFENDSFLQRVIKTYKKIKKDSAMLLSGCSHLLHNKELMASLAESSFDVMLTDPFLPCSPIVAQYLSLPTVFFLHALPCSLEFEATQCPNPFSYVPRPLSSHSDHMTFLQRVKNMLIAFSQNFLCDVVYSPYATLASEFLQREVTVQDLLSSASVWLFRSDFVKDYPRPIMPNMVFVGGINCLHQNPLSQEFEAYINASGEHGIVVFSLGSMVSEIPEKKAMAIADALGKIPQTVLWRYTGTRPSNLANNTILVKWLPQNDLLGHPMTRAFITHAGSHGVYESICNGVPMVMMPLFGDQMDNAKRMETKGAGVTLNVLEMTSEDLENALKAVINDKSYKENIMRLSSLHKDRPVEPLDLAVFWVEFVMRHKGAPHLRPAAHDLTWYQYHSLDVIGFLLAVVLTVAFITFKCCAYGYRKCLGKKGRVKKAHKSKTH

[8] = target: T3, UGT 1A6 (Homo sapiens, UniProt P19224); experiment: Glucuronidation of 4-HPR by UGT 1A6 supersomes; type: in vitro ADME; details: UGT 1A6, 1 mg·mL^−1; 4-HPR 0-2000 µM, 3 h
T3 sequence (P19224 27-532): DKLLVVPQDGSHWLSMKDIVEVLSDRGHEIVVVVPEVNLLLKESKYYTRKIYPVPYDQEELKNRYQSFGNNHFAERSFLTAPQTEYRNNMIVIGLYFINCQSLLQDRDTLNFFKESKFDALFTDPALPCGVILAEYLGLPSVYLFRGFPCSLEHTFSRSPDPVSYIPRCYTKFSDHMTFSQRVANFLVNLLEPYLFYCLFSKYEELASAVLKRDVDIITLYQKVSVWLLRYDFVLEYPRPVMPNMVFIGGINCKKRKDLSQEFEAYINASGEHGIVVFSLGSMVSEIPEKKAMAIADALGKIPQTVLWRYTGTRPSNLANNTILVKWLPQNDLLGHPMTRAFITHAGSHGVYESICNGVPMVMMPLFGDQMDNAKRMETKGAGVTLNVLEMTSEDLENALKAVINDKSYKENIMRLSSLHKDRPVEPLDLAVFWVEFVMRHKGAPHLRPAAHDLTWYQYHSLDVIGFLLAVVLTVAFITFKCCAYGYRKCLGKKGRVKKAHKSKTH

[9] = test system: human liver microsomes (HLM); experiment: Glucuronidation of 4-HPR by human liver microsomes; type: in vitro ADME; details: HLM, 1 mg·mL^−1; 4-HPR 0-2000 µM, 3 h
How it was run: as §1

[10] = Glucuronidation of 4-HPR by human liver microsomes; type: in vitro ADME; details: human, human liver microsomes, pH 7.5
How it was run: as §1

[11] = test system: human liver microsomes (HLM); experiment: Formation of 4-MPR from 4-HPR by HLM with SAM; type: in vitro ADME; details: HLM 0.5 mg·mL^−1, 0–100 µM 4-HPR, 0.2 mM SAM, 3 h

**Q.** For `CC1=C(/C=C/C(C)=C/C=C/C(C)=C/C(=O)Nc2ccc(O)cc2)C(C)(C)CCC1` [4-HPR, fenretinide], which “increase of plasma concentrations, lipid matrix vs oil-based capsules” value [1] is on record?
**A.** up to seven-fold

**Q.** What about the “Vmax, 4-HPR glucuronide formation” value [2] of the same molecule?
**A.** 317 ± 18 peak area U·min^−1

**Q.** What about the “Vmax, 4-HPR glucuronide formation, per pmol UGT” value (“Vmax … per pmol UGT” below) [2] of the same molecule?
**A.** 2.11 peak area U·min^−1·pmol^−1 UGT and 2.11 ± 0.12 peak area U·min^−1·pmol^−1 UGT

**Q.** And the “Vmax, 4′-OH 4-HPR formation” value [3]?
**A.** 28 peak area U·min^−1 and 28 ± 6 peak area U·min^−1

**Q.** And the “Vmax, 4′-oxo 4-HPR formation” value [3]?
**A.** 131 peak area U·min^−1 and 131 ± 14 peak area U·min^−1

**Q.** What about the “Vmax, 4-HPR glucuronide formation” value [4] of the same molecule?
**A.** 418 ± 38 peak area U·min^−1

**Q.** What about the Km at 3 h [5] of the same molecule?
**A.** 1210 ± 202 µM

**Q.** What about the “Vmax, 4′-OH 4-HPR production, range over supersomes expressing individual CYPs” value [6] of the same molecule?
**A.** 115–282 peak area U·min^−1

**Q.** And the “Vmax, 4-HPR glucuronide formation” value [7]?
**A.** 577 ± 34 peak area U·min^−1

**Q.** What about the “Vmax … per pmol UGT” value [7] of the same molecule?
**A.** 0.62 peak area U·min^−1·pmol^−1 UGT and 0.62 ± 0.04 peak area U·min^−1·pmol^−1 UGT

**Q.** What about the “Vmax, 4-HPR glucuronide formation” value [8] of the same molecule?
**A.** 124 ± 6 peak area U·min^−1

**Q.** What about the “Vmax … per pmol UGT” value [8] of the same molecule?
**A.** 0.02 peak area U·min^−1·pmol^−1 UGT and 0.02 ± 0.001 peak area U·min^−1·pmol^−1 UGT

**Q.** And the “Vmax, 4-HPR glucuronide formation” value [9]?
**A.** 679 ± 39 peak area U·min^−1

**Q.** And the Km at 3 h [10]?
**A.** 540 ± 69 µM

**Q.** And the “Vmax, 4-MPR formation” value ([11]; calculated)?
**A.** 823 peak U·min^−1

**Q.** What about the Km ([11]; read-out: Km, 4-MPR formation) of the same molecule?
**A.** 236 µM
